Assay outcomes (PubChem)
TRPC6 inhibitor – mouse TRPC6 channel inhibition; Q61143; HEK293-TRPC6, membrane potential dye, ACh-evoked depolarization; active compounds read low; B-score at 10 µM; 1.1% of 310,000 active;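 active = B-score under library mean minus 3 SD, initial fluorescence not abnormally high, positive integrated signal ratio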;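 note: B-score derived from integrated fluorescence ratio over the kinetic read; more negative B-score means stronger inhibition of depolarization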
TRPC4 agonist – activators of mouse TRPC4 channel; Q9QUQ5; HEK293 TRPC4beta/mu-opioid, Fluo4 calcium fluorescence; active compounds read high; B-score at 10 µM; 0.49% of 310,000 active;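 active = B-score above 5 SD of library B-scores, and initial fluorescence ratio not above library mean plus 5 SD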;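 note: positive B-score marks a calcium rise read as TRPC4 activation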
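Assay system: HEK293 stable line with TRPC4beta plus mu-opioid receptor; schedule: 45 min room-temperature Fluo4 loading, 110 s read; technique: kinetic Fluo4 calcium fluorescence; evaluation: integrated baseline-normalised fluorescence ratio, converted to per-well B score; controls: buffer (low) and maximal DAMGO (high)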
TRPC4 potent – TRPC4 (mouse) allosteric potentiation | HEK293 TRPC4beta/mu-opioid, DAMGO EC20, Fluo-4 Ca2+ flux; active compounds read high | B-score at 10 µM | 0.42% of 310,000 active | AID 2227;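 active = B-score of calcium response area above 5 SD of library B-scores, with initial fluorescence ratio within 5 SD of library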;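 note: B-score of integrated fluorescence ratio over time as area under calcium response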
TRPC4 inh – TRPC4 (mouse) channel inhibition | B-score at 10 µM | Q9QUQ5 | 0.39% of 300,000 active | AID 2247 | HEK293 TRPC4beta/mu-opioid, DAMGO-evoked Fluo4 calcium flux; active compounds read low;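 active = B-score over 3 SD under the library average, no early fluorescence shift, positive overall ratio signal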
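Assay system: TRPC4beta/mu-opioid receptor HEK293 cell line; compound dosing: single concentration per test compound; detection: Fluo4 Ca2+ flux fluorescence; evaluation: per-well B score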
Pemphigus Ab inh – inhibitors of pemphigus antibody binding to human desmoglein-3. P32926. DSG3-coupled beads, scFv-anti-DSG3-GFP binding, flow cytometry; active compounds read low. binding (percent of control), % at 10 µM. 0.48% of 310,000 active. AID 588358;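 active = binding more than 3 SD below its plate's average and above zero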;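 note: hits lower antibody fragment binding to DSG3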
TRPC6 act – activates the mouse TRPC6 cation channel | HEK293-TRPC6 membrane potential dye fluorescence; active compounds read high | B-score at 10 µM | 0.13% of 310,000 active;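 active = B-score of the integrated fluorescence ratio above library mean plus 3 SD, and starting fluorescence ratio within library mean plus 5 SD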;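 note: higher score means more depolarization so channel activation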
An asterisk follows results filed as active. The list is not random: actives were taken first. Their share in the collection is about 2.5%.

How did Cc1cccc(C)c1OCC(O)CN (configuration not stated) do in these assays?
TRPC6 inhibitor: inactive; TRPC4 agonist: 163*; TRPC4 potent: inactive; TRPC4 inh: inactive; Pemphigus Ab inh: 102.7; TRPC6 act: inactive

How did CCS(=O)(=O)c1ccc2oc(Nc3cccc(OC)c3)nc2c1 do in these assays?
TRPC6 inhibitor: inactive; TRPC4 agonist: inactive; TRPC4 potent: inactive; TRPC4 inh: inactive; Pemphigus Ab inh: 102.5; TRPC6 act: inactive

How did COc1cc(CC(=O)O)ccc1O do in these assays?
TRPC6 inhibitor: inactive; TRPC4 agonist: inactive; TRPC4 potent: inactive; TRPC4 inh: inactive; TRPC6 act: inactive

What do the screens show for `COCCNS(=O)(=O)c1cc2[nH]c3c(c2cc1C)C(=O)CC(C)(C)C3`?
TRPC6 inhibitor: inactive; TRPC4 agonist: inactive; TRPC4 potent: inactive; TRPC4 inh: inactive; Pemphigus Ab inh: 99.3; TRPC6 act: inactive

Results for Cc1cccc(C(=O)OC2CCOC2=O)c1C (configuration not stated) ?
TRPC6 inhibitor: inactive; TRPC4 agonist: inactive; TRPC4 potent: inactive; TRPC4 inh: inactive; Pemphigus Ab inh: 110.2; TRPC6 act: inactive

How did COc1ccccc1NC(=O)NC1(C(=O)N2CCN(C)CC2)CCCCC1 do in these assays?
TRPC6 inhibitor: inactive; TRPC4 agonist: inactive; TRPC4 potent: inactive; TRPC4 inh: inactive; TRPC6 act: inactive

Results for Cc1cccc(C(=O)NC(=S)NNC(=O)Cc2ccccc2)c1 ?
TRPC6 inhibitor: inactive; TRPC4 agonist: 219*; TRPC4 potent: inactive; TRPC4 inh: inactive; Pemphigus Ab inh: 105.3; TRPC6 act: inactive

What do the screens show for `Oc1ccc(/C=N/Nc2cc(N3CCOCC3)nc(N3CCOCC3)n2)cc1O`?
TRPC6 inhibitor: inactive; TRPC4 agonist: inactive; TRPC4 potent: inactive; TRPC4 inh: inactive; Pemphigus Ab inh: 123.8; TRPC6 act: inactive

What do the screens show for `C[C@]12CC[C@@H]3c4ccc(O)cc4CC[C@H]3[C@@H]1CC[C@@H]2O`?
TRPC6 inhibitor: inactive; TRPC4 agonist: inactive; TRPC4 potent: inactive; TRPC4 inh: inactive; Pemphigus Ab inh: 53.1*; TRPC6 act: inactive

How did COc1cc(C(=O)NCCNC(=O)C2CCCNC2=O)cc(OC)c1OC (configuration not stated) do in these assays?
TRPC6 inhibitor: inactive; TRPC4 agonist: inactive; TRPC4 potent: inactive; TRPC4 inh: inactive; TRPC6 act: inactive

Results for COc1ccc(Nc2nccc(N(C)C)c2C#N)cc1 ?
TRPC6 inhibitor: inactive; TRPC4 agonist: inactive; TRPC4 potent: inactive; TRPC4 inh: inactive; Pemphigus Ab inh: 102.0; TRPC6 act: inactive

Results for COc1cc(NC(C)CCCN)c2ncccc2c1 (configuration not stated) ?
TRPC6 inhibitor: inactive; TRPC4 agonist: 181*; TRPC4 potent: inactive; TRPC4 inh: inactive; Pemphigus Ab inh: 115.1; TRPC6 act: inactive

How did NCC(O)COc1ccc2c(c1)OCO2 (configuration not stated) do in these assays?
TRPC6 inhibitor: inactive; TRPC4 agonist: inactive; TRPC4 potent: inactive; TRPC4 inh: inactive; TRPC6 act: inactive

How did Nc1ncnc2c1ncn2[C@@H]1O[C@H](CNS(=O)(=O)c2ccc3c(c2)CCN(C(=O)C(F)(F)F)C3)[C@@H](O)[C@H]1O do in these assays?
Pemphigus Ab inh: 98.3

How did CCOc1ccc(S(=O)(=O)Nc2cccc(Cl)c2)cc1 do in these assays?
TRPC6 inhibitor: inactive; TRPC4 agonist: inactive; TRPC4 potent: inactive; TRPC4 inh: inactive; Pemphigus Ab inh: 117.9; TRPC6 act: inactive

Results for CN(CC(=O)Nc1ccc(F)cc1)C(=O)COC(=O)c1ccccc1 ?
TRPC6 inhibitor: inactive; TRPC4 agonist: inactive; TRPC4 potent: 106*; TRPC4 inh: inactive; Pemphigus Ab inh: 117.2; TRPC6 act: inactive

How did O=c1c2c(-c3ccccc3)csc2ncn1/N=C/c1cccc([N+](=O)[O-])c1O do in these assays?
TRPC6 inhibitor: inactive; TRPC4 agonist: 68*; TRPC4 potent: inactive; TRPC4 inh: -8*; Pemphigus Ab inh: 101.2; TRPC6 act: inactive

How did CCOc1ccc(S(=O)(=O)N2CCC(C(=O)NCC3CCCO3)CC2)cc1Cl (configuration not stated) do in these assays?
TRPC6 inhibitor: inactive; TRPC4 agonist: inactive; TRPC4 potent: inactive; TRPC4 inh: inactive; Pemphigus Ab inh: 111.9; TRPC6 act: inactive

What do the screens show for `CC(C)c1ccc(C(C)NCCS(=O)(=O)c2ccc(Br)cc2)cc1` (configuration not stated)?
TRPC6 inhibitor: inactive; TRPC4 agonist: inactive; TRPC4 potent: 19*; TRPC4 inh: inactive; Pemphigus Ab inh: 100.4; TRPC6 act: inactive

What do the screens show for `CCCCc1nnc(NC(=O)c2nc3nccc(C)n3n2)s1`?
TRPC6 inhibitor: inactive; TRPC4 agonist: inactive; TRPC4 potent: inactive; TRPC4 inh: inactive; Pemphigus Ab inh: 103.1; TRPC6 act: inactive

Results for COc1ccc(/C=N\NC(=O)c2ccc(Cn3cc(Br)c([N+](=O)[O-])n3)o2)c(OC)c1C ?
TRPC6 inhibitor: inactive; TRPC4 agonist: inactive; TRPC4 potent: inactive; TRPC4 inh: inactive; Pemphigus Ab inh: 64.5*; TRPC6 act: inactive

What do the screens show for `O=c1oc2ccccc2c(Nc2ccccc2)c1CN1CCCCC1`?
TRPC6 inhibitor: inactive; TRPC4 agonist: inactive; TRPC4 potent: inactive; TRPC4 inh: -7*; Pemphigus Ab inh: 101.9; TRPC6 act: inactive

Results for COc1ccc(S(=O)(=O)N2CCCCC2)cc1NC(=O)Cc1ccsc1 ?
Pemphigus Ab inh: 100.3

Results for CC(OC(=O)c1cc2sccc2n1C)C(=O)NCc1ccc2c(c1)OCO2 (configuration not stated) ?
TRPC6 inhibitor: inactive; TRPC4 agonist: inactive; TRPC4 potent: inactive; TRPC4 inh: inactive; Pemphigus Ab inh: 68.6*; TRPC6 act: inactive

How did O=S(=O)(Nc1cc2nc3ccccc3nc2n1Cc1ccccc1)c1ccc(Cl)cc1 do in these assays?
TRPC6 inhibitor: inactive; TRPC4 agonist: inactive; TRPC4 potent: inactive; TRPC4 inh: inactive; Pemphigus Ab inh: 94.8; TRPC6 act: 25.7*

Results for COc1ccc(NC(=O)NCc2ccc3c(c2)OCO3)cc1 ?
TRPC6 inhibitor: inactive; TRPC4 agonist: inactive; TRPC4 potent: inactive; TRPC4 inh: inactive; Pemphigus Ab inh: 82.0*; TRPC6 act: inactive

What do the screens show for `Cc1oc(-c2ccc(Cl)cc2)nc1CN1CCCC(C(=O)NC2CC2)C1` (configuration not stated)?
TRPC6 inhibitor: inactive; TRPC4 agonist: inactive; TRPC4 potent: inactive; TRPC4 inh: inactive; Pemphigus Ab inh: 108.5; TRPC6 act: inactive
